Experimental data from ChEMBL document CHEMBL4480371, “Benzoflavone derivatives as potent antihyperuricemic agents” (Medchemcomm, 2019).
The source made the active and inactive calls. The calls are words filed in the database; no cut-off is given here.

How the values were obtained:
[1] = biological target: T1, Xanthine dehydrogenase/oxidase (Bos taurus, UniProt P80457); test: Inhibition of bovine milk xanthine oxidase using xanthine as substrate preincubated for 5 mins followed by substrate addition by UV-visible spectrophotometry
T1 sequence (P80457 whole entry): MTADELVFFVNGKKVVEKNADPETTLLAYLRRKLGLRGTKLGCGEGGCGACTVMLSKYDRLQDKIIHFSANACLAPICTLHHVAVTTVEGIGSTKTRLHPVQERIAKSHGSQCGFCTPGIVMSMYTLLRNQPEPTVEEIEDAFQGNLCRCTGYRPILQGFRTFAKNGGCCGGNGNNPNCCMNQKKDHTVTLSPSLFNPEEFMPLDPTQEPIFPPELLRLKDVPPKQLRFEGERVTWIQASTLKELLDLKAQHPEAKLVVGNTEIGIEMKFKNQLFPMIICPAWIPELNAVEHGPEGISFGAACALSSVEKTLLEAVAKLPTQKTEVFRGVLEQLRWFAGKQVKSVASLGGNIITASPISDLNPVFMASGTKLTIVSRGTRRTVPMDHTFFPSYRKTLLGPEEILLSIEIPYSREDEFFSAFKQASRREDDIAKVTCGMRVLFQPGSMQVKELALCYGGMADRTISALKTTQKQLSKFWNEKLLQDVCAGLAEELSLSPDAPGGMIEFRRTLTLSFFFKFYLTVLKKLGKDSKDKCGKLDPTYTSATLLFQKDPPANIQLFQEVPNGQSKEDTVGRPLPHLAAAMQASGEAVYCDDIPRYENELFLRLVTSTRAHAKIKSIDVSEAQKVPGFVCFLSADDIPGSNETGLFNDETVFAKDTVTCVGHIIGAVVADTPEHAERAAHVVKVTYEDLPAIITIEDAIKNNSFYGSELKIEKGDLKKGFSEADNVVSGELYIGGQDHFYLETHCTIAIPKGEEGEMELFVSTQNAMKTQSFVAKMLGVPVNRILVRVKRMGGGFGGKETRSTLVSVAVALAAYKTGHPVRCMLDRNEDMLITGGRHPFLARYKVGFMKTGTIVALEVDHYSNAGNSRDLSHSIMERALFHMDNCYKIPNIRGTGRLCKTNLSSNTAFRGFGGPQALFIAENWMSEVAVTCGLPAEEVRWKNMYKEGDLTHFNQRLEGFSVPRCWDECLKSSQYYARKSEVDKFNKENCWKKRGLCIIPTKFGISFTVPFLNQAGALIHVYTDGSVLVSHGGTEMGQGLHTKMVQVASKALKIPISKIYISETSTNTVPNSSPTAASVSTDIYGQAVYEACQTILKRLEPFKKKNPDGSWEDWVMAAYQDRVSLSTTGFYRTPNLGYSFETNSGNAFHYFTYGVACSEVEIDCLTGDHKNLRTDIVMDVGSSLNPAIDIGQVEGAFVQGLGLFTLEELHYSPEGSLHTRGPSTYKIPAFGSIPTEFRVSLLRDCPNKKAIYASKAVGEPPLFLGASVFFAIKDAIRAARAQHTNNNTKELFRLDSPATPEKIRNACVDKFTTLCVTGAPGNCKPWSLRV

[2] = Antioxidant activity assessed as DPPH radical scavenging activity shaken for 1 min and incubated under dark condition for 30 mins by spectrophotometric analysis; type: functional
How it was run: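 DPPH at 0.004% w/v and compounds were made in methanol, mixed 1.5 mL to 1 mL, shaken 1 min at 37 °C, then kept 30 min in the dark. Absorbance was read at 517 nm and % scavenging calculated against a DPPH-plus-methanol control. […] Triplicate, mean.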

[3] = biological target: T1, Xanthine dehydrogenase/oxidase; test: Competitive mixed type inhibition of bovine milk xanthine oxidase using xanthine as substrate preincubated for 5 mins followed by substrate addition by UV-visible spectrophotomety based Lineweaver-Burk plot analysis; conditions: cattle
How it was run: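 Bovine milk xanthine oxidase was assayed in 50 mM potassium phosphate (pH 7.6) at 25 °C, with uric acid formation followed at 293 nm. Enzyme was preincubated 5 min with inhibitor in 1% v/v DMSO, and the reaction was started with xanthine. Inhibition mode came from Lineweaver–Burk plots.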

Mus musculus [4] = test: Anti-hyperuricemic effect in Swiss albino mouse model of potassium oxonate-induced hyperuricemia model assessed as reduction in serum uric acid level treated orally 1 hr post potassium oxonate addition and measured after 30 mins by ERBA method; type: functional, organism-based
How it was run: (§1)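 Male Swiss albino mice, […], 25–30 g, n = 6 per group, fasted 6 h from feed. Xanthine 500 mg/kg was given orally, then potassium oxonate 300 mg/kg ip 30 min later, both in 0.5% CMC. Compounds were dosed orally 1 h after oxonate. Retro-orbital blood was drawn 2 h after PO+Xn, and serum uric acid was read by kit at 505 nm (5 min, 37 °C). Mean ± S.E.M., ANOVA/Tukey.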

Mus musculus [5] = test: Anti-hyperuricemic effect in Swiss albino mouse model of potassium oxonate-induced hyperuricemia model assessed as serum uric acid level at 10 mg/kg, po treated 1 hr post potassium oxonate addition and measured after 30 mins by ERBA method (reference value: 5.9 +/- 0.42 mg/dl); type: functional
Mus musculus [6] = test: Anti-hyperuricemic effect in Swiss albino mouse model of potassium oxonate-induced hyperuricemia model assessed as serum uric acid level at 1 to 10 mg/kg, po treated 1 hr post potassium oxonate addition and measured after 30 mins by ERBA method (reference value: 5.9 +/- 0.42 mg/dl); type: functional; how it was run: as §1
Mus musculus [7] = test: Anti-hyperuricemic effect in Swiss albino mouse model of potassium oxonate-induced hyperuricemia model assessed as reduction in serum uric acid level at 0.55 mg/kg, po treated 1 hr post potassium oxonate addition and measured after 30 mins by ERBA method; type: functional, organism-based; conditions: 0.5 mg/kg, in the assay text read “0.5 mg/kg” for “0.55 mg/kg”; how it was run: as §1
Mus musculus [8] = test: Anti-hyperuricemic effect in Swiss albino mouse model of potassium oxonate-induced hyperuricemia model assessed as serum uric acid level at 5 mg/kg, po treated 1 hr post potassium oxonate addition and measured after 30 mins by ERBA method (reference value: 5.9 +/- 0.42 mg/dl); type: functional; how it was run: as §1
[9] = Acute toxicity in potassium oxonate-induced Swiss albino mouse hyperuricemic model assessed as induction of abnormal behavior at 2000 mg/kg, po measured after 24 hrs; conditions: in vivo

SMILES | IC50 [1] [µM] | IC50 [2] [µM] | further results
O=c1cc(-c2ccccc2F)oc2ccc3ccccc3c12 | 14.7 | > 20 | –
O=c1cc(-c2cccc(Cl)c2)oc2c1ccc1ccccc12 | > 20 | 7.75 | –
O=c1cc(-c2cccc(Cl)c2)oc2ccc3ccccc3c12 | > 20 | > 20 | –
O=c1cc(-c2ccc([N+](=O)[O-])cc2)oc2ccc3ccccc3c12 | 5.21 | > 20 | inhibition (INH) [3]: Active; Activity (Mus musculus [4]): Dose-dependent effect; Activity (Mus musculus [5]): Active
O=c1cc(-c2ccc([N+](=O)[O-])cc2)oc2c1ccc1ccccc12 | 1.95 | 0.62 | Activity (Mus musculus [4]): Dose-dependent effect; Activity (Mus musculus [5]): inactive
O=c1cc(-c2cc([N+](=O)[O-])cc([N+](=O)[O-])c2)oc2ccc3ccccc3c12 | > 20 | > 20 | –
O=c1cc(-c2cccc(Br)c2)oc2c1ccc1ccccc12 | > 20 | 5.98 | –
Cc1ccc(-c2cc(=O)c3ccc4ccccc4c3o2)cc1 | > 20 | 6.5 | –
O=c1cc(-c2cccc(F)c2)oc2c1ccc1ccccc12 | > 20 | 10.1 | –
O=c1cc(-c2ccc(F)cc2)oc2ccc3ccccc3c12 | 12.4 | > 20 | –
O=c1cc(-c2cccc([N+](=O)[O-])c2)oc2ccc3ccccc3c12 | > 20 | > 20 | –
O=c1cc(-c2cc(F)cc(F)c2)oc2c1ccc1ccccc12 | 6.95 | 3.14 | Activity (Mus musculus [6]): 1.8 to 2.8 mg/dL; inhibition (Mus musculus [7]): inactive; Activity (Mus musculus [4]): Dose-dependent effect
O=c1cc(-c2ccccc2)oc2ccc3ccccc3c12 [BETA-NAPHTHOFLAVONE] | > 20 | > 20 | –
O=c1cc(-c2cccc(Br)c2)oc2ccc3ccccc3c12 | > 20 | > 20 | –
Cc1nc(-c2ccc(OCC(C)C)c(C#N)c2)sc1C(=O)O [FEBUXOSTAT] | – | – | Activity (Mus musculus [8]): 1.5 mg/dL
O=c1cc(-c2cccc(Cl)c2Cl)oc2ccc3ccccc3c12 | 18.6 | > 20 | –
O=c1cc(-c2ccccc2Br)oc2ccc3ccccc3c12 | 17.1 | > 20 | –

SMILES | IC50 [1] [µM] | IC50 [2] [µM] | further results
O=c1cc(-c2cccc([N+](=O)[O-])c2)oc2c1ccc1ccccc12 | > 20 | 8.24 | –
O=c1cc(-c2cccc(Cl)c2Cl)oc2c1ccc1ccccc12 | > 20 | 10.9 | –
O=c1cc(-c2ccc(Br)cc2)oc2ccc3ccccc3c12 | 8.9 | > 20 | Activity (Mus musculus [6]): 1.8 to 2.8 mg/dL; inhibition (Mus musculus [7]): inactive; Activity (Mus musculus [8]): Active; Activity (Mus musculus [4]): Dose-dependent effect
O=c1cc(-c2ccccc2I)oc2ccc3ccccc3c12 | > 20 | > 20 | –
O=c1cc(-c2ccccc2F)oc2c1ccc1ccccc12 | 4.94 | 4.73 | Activity [9]: Non-Toxic; Activity (Mus musculus [6]): 1.8 to 2.8 mg/dL; inhibition (Mus musculus [7]): inactive; Activity (Mus musculus [4]): Dose-dependent effect
COc1ccc(-c2cc(=O)c3c(ccc4ccccc43)o2)cc1 | > 20 | > 20 | –
O=c1cc(-c2ccccc2I)oc2c1ccc1ccccc12 | 19.4 | 7.33 | –
Oc1ncnc2[nH]ncc12 [ALLOPURINOL] | – | – | Activity (Mus musculus [5]): 1.8 mg/dL
O=c1cc(-c2cc(F)cc(F)c2)oc2ccc3ccccc3c12 | 7.67 | > 20 | Activity [9]: Non-Toxic; Activity (Mus musculus [6]): 1.8 to 2.8 mg/dL; inhibition (Mus musculus [7]): inactive; Activity (Mus musculus [8]): Active; Activity (Mus musculus [4]): Dose-dependent effect
COc1ccc(-c2cc(=O)c3ccc4ccccc4c3o2)cc1 | 18.9 | 4.27 | –
O=c1cc(-c2ccc(Br)cc2)oc2c1ccc1ccccc12 | 8.93 | 0.35 | Activity (Mus musculus [6]): 1.8 to 2.8 mg/dL; inhibition (Mus musculus [7]): inactive; Activity (Mus musculus [4]): Dose-dependent effect
O=c1cc(-c2ccccc2)oc2c1ccc1ccccc12 [ALPHA-NAPHTHOFLAVONE] | > 20 | 15.6 | –
O=c1cc(-c2cc([N+](=O)[O-])cc([N+](=O)[O-])c2)oc2c1ccc1ccccc12 | > 20 | 5.55 | –
O=c1cc(-c2ccc(F)cc2)oc2c1ccc1ccccc12 | 0.62 | 0.83 | Activity (Mus musculus [4]): Dose-dependent effect; Activity (Mus musculus [5]): inactive
O=c1cc(-c2cccc(F)c2)oc2ccc3ccccc3c12 | > 20 | > 20 | –
O=c1cc(-c2ccccc2Br)oc2c1ccc1ccccc12 | 16.8 | 9.9 | –
Cc1ccc(-c2cc(=O)c3c(ccc4ccccc43)o2)cc1 | > 20 | > 20 | –
